Series [1] deals with Raji. Put plainly: Antiproliferative activity against human Raji cells after 72 hrs by CCK-8 assay. In kind it is functional, cell-based. In short, it runs like this:
(§1)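 CCK-8 viability assay. Cells were seeded at 3000/well in RPMI-1640 with 10% FBS at 37 °C, 5% CO2, for 4 h before treatment. Exposure was 72 h at five concentrations (1.25, 5, 10, 20, 40 µM), each in five replicates. Absorbance was read at 450 nm. IC50 came from dose-response curves, as the mean of at least three separate experiments.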
(In general: Tetrazolium assays rely on reduction of a dye to a coloured formazan, in cell work by metabolically active cells.)

Series [2] deals with T1, Tyrosine-protein kinase JAK3 (Homo sapiens, UniProt P52333).
T1 sequence (P52333 whole entry): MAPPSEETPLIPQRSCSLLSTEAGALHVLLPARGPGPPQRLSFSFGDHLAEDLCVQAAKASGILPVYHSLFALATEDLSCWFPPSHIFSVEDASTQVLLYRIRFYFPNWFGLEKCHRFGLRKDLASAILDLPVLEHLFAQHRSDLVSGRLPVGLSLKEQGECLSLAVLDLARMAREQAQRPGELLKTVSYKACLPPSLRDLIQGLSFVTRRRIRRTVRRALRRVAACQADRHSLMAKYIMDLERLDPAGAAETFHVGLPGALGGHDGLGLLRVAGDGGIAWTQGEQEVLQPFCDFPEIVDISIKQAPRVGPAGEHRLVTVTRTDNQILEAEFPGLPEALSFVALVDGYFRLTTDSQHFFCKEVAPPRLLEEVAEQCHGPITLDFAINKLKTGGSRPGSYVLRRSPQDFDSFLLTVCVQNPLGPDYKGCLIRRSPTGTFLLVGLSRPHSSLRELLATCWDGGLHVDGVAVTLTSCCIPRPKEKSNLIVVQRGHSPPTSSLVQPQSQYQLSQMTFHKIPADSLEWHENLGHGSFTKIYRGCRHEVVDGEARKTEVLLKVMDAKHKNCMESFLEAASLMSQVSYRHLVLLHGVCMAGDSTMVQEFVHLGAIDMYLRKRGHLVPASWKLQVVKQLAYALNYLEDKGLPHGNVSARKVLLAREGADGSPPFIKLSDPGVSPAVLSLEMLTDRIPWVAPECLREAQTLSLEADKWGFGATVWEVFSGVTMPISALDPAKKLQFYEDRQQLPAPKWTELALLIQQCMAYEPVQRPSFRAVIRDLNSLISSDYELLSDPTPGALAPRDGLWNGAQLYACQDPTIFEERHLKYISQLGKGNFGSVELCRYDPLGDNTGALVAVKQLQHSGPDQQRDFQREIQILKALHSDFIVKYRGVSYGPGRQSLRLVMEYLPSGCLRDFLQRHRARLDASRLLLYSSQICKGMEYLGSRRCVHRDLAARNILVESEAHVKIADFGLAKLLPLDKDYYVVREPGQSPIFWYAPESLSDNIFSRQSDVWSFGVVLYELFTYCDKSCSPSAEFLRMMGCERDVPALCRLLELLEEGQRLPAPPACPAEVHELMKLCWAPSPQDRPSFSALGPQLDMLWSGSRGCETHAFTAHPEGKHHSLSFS
Put plainly: Inhibition of recombinant N-terminal GST-tagged human JAK3 (781 to end residues) expressed in baculovirus infected Sf9 insect cells using Poly(4:1 Glu,Tyr) peptide substrate incubated for 60 mins by ADP-Glo luminescence assay. In short, it runs like this:
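ADP-Glo luminescent kinase assay. The kinase reaction ran 60 min at room temperature in 1× kinase buffer. ADP-Glo reagent was added to stop the reaction and deplete ATP, followed by 40 min at room temperature. Detection reagent then converted ADP to ATP for a luciferase readout, followed by 30 min at room temperature. Luminescence was integrated over 0.5–1 s, and IC50 came from curve fitting.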

For series [3], the system named is NAMALVA. As to the kind of experiment: Antiproliferative activity against human NAMALWA cells after 72 hrs by CCK-8 assay. In kind it is functional, cell-based. In short, it runs like this: as §1
Series [4] has as its system Ramos. As to the kind of experiment: Antiproliferative activity against human Ramos cells after 72 hrs by CCK-8 assay.
Series [5] addresses Tyrosine-protein kinase BTK (Homo sapiens, UniProt Q06187). Put plainly: Inhibition of recombinant full-length N-terminal His-tagged human BTK expressed in baculovirus infected Sf9 insect cells using Poly(4:1 Glu,Tyr) peptide substrate incubated for 60 mins by ADP-Glo luminescence assay.
Series [6] deals with Ramos. Put plainly: Induction of apoptosis in human Ramos cells assessed as viable cells at 10 uM after 72 hrs by Annexin V-FITC/propidium iodide staining based flow cytometry (reference value: 98.7%). Conditions: read-out: Activity. It counts as functional. A general note: Flow cytometry measures light scatter and fluorescence of single cells or particles in a stream.
Series [7] relates to Ramos. Put plainly: Induction of apoptosis in human Ramos cells assessed as total apoptosis rate at 10 uM after 72 hrs by Annexin V-FITC/propidium iodide staining based flow cytometry relative to control.
In series [8] the test system is Ramos. As to the kind of experiment: Induction of apoptosis in human Ramos cells assessed as early apoptotic cells at 10 uM after 72 hrs by Annexin V-FITC/propidium iodide staining based flow cytometry (reference value: 0.0%). It counts as functional.
Series [9] concerns Ramos. As to the kind of experiment: Induction of apoptosis in human Ramos cells assessed as late apoptotic cells at 10 uM after 72 hrs by Annexin V-FITC/propidium iodide staining based flow cytometry (reference value: 0.5%). In kind it is functional.
In series [10] the test system is Ramos. Put plainly: Induction of apoptosis in human Ramos cells assessed as necrotic cells at 10 uM after 72 hrs by Annexin V-FITC/propidium iodide staining based flow cytometry (reference value: 0.7%). It counts as functional.
Series [11] relates to PBMC. Put plainly: Cytotoxicity against human PBMCs assessed as induction of morphological changes at <10 uM after 24 hrs by AO/PI staining-based phase contrast microscopy. In kind it is cell-based.

The record followed here is ChEMBL document CHEMBL4251566 (Eur J Med Chem, 2018).

Each structure is given as a SMILES string. Where only a bound is given, the exact number is not on record here.

Chain of Tyrosine-protein kinase BTK (Q06187 whole entry): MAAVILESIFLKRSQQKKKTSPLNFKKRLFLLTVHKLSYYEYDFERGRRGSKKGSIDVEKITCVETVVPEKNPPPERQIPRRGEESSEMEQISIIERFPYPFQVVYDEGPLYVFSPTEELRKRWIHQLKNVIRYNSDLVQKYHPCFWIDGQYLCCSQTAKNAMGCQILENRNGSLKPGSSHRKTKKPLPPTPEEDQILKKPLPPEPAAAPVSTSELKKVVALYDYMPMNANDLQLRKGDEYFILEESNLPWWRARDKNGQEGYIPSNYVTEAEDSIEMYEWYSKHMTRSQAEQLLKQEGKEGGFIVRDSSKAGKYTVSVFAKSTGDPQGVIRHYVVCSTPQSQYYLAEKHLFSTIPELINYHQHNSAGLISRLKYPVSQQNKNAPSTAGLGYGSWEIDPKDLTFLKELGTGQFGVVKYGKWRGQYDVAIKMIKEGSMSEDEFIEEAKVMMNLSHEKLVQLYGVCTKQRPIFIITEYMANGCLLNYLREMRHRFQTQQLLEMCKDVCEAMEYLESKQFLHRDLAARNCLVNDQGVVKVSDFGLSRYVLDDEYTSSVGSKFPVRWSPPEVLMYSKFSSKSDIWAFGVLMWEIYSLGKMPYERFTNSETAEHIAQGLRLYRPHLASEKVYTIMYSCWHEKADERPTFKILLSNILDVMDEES

With `C=CC(=O)Nc1cccc(Nc2nc(Nc3ccc(OCCCN4CCOCC4)c(OC)c3)ncc2Cl)c1`, the IC50 in series [1] was determined as 5.92 µM; in series [2], 0.00677 µM; in series [3], 14.4 µM; in series [4] it was 2.49 µM; in [5], 0.0313 µM.
For the compound `C=CC(=O)Nc1cccc(Nc2nc(Nc3ccc(OC)c(OCCCN4CCOCC4)c3)ncc2Cl)c1`, the IC50 in [1] was found to be 3.86 µM; in series [2] it was 0.00069 µM; in series [3], 5.17 µM; in series [4] it was 7.31 µM; in series [5], 0.0008 µM.
As to `C=CC(=O)Nc1cccc(Nc2nc(Nc3ccc(OCCCN4CCN(CC)CC4)cc3C)ncc2F)c1`, the IC50 was 26 µM in series [1]; > 0.1 µM in series [2]; 26.6 µM in series [3]; 18.5 µM in series [4]; 0.09 µM in [5].
As to `C=CC(=O)Nc1cccc(Nc2nc(Nc3ccc(OCCCN4CCN(CC)CC4)c(Cl)c3)ncc2Cl)c1`, the half-inhibitory concentration (IC50) stood at 11.4 µM in series [1]; 0.00091 µM in series [2]; 2.41 µM in series [3]; 5.72 µM in series [4]; 0.0005 µM in series [5].
On the same counts, the results for `C=CC(=O)Nc1cccc(Nc2nc(Nc3ccc(OC)c(OCCCN4CCOCC4)c3)ncc2F)c1` are 13.9 µM, 0.00095 µM, 3.17 µM, 11.3 µM and 0.0007 µM.
For `C=CC(=O)Nc1cccc(Nc2nc(Nc3ccc(OCCCN4CCN(CC)CC4)cc3C)ncc2Cl)c1`, the 50% inhibitory concentration (IC50) was 35.3 µM in series [1]; > 0.1 µM in series [2]; 35.2 µM in [3]; 14.4 µM in series [4]; > 0.1 µM in series [5].
For `C=CC(=O)Nc1cccc(Nc2nc(Nc3ccc(OCCOC)cc3)ncc2F)c1` [SPEBRUTINIB], the IC50 in series [1] worked out at 25.3 µM; in series [2], 0.0225 µM; in series [3], 3.42 µM; in series [4] it was 14.2 µM. In addition, in series [6], the viability at 10 µM turned out to be 54.2%. The Activity in [7] turned out to be 41.5%; in series [8], 21.1%; in [9], 20.4%; in series [10] it was 4.3%.
Regarding `C=CC(=O)Nc1cccc(Nc2nc(Nc3ccc(OCCCN4CCOCC4)c(Cl)c3)ncc2Cl)c1`, the IC50 in series [1] came out at 22.5 µM; in [2] it was 0.00106 µM; in series [3], 19.4 µM; in series [4], 2 µM; in [5], 0.0007 µM.
Take `C=CC(=O)N1CCC[C@@H](n2nc(-c3ccc(Oc4ccccc4)cc3)c3c(N)ncnc32)C1` [IBRUTINIB]: the IC50 in series [1] came to 20.9 µM; in series [3], 10.5 µM; in series [4], 6.62 µM. In [6], the viability at 10 µM came out at 52%. Also, the Activity in series [11] turned out to be 50%; in [7], 47.9%; in series [8], 37%; in series [10] it was 0.1%.
For `C=CC(=O)Nc1cccc(Nc2nc(Nc3ccc(OCCCN4CCOCC4)cc3C)ncc2Cl)c1`, the IC50 in series [1] is 25.5 µM; in [2], > 0.1 µM; in [3] it was 28 µM; in [4], 18.7 µM; in series [5], 0.0893 µM.
Take `C=CC(=O)Nc1cccc(Nc2nc(Nc3ccc(OCC(=O)N4CCOCC4)c(OC)c3)ncc2F)c1`: the IC50 in [1] was 11.2 µM; in series [2], 0.0112 µM; in [3] it was 15 µM; in series [4] it was > 40 µM; in [5] it was 0.0171 µM.
Turning to `C=CC(=O)Nc1cccc(Nc2nc(Nc3ccc(OCC(=O)N4CCOCC4)cc3)ncc2Cl)c1`, the half-maximal inhibitory concentration (IC50) stood at 5.68 µM in series [1]; 0.00139 µM in series [2]; 4.42 µM in [3]; 25.6 µM in [4]; 0.001 µM in series [5].
On the same counts, the results for `C=CC(=O)Nc1cccc(Nc2nc(Nc3ccc(OCCCN4CCN(C)CC4)cc3C)ncc2Cl)c1` are 25 µM, 0.0911 µM, 24.6 µM, 22.6 µM and 0.0817 µM.
For `C=CC(=O)Nc1cccc(Nc2nc(Nc3ccc(OCC(=O)N4CCOCC4)c(OC)c3)ncc2Cl)c1`, the IC50 in series [1] was 22.5 µM; in series [2], 0.0216 µM; in [3], 17.2 µM; in series [4], > 40 µM; in [5], 0.0105 µM.

Usually IC50 stands for the concentration at which inhibition is half-maximal.
